Data published in PMC6875695 (Journal of controlled release : official journal of the …, 2019).

Columns and labels:
HIV-1ADA = experiment: EC50 assay in MDM, HIV-1 RT activity; type: cell-based; conditions: Human immunodeficiency virus 1, 240 h
Outline: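 Human monocytes differentiated to macrophages with MCSF (1000 U/mL) for 7 days, then seeded at 0.15 × 10^6 cells/well and kept at 37 °C, 5% CO2. Cells were pretreated 2 h with test compound (0.1–1000 nM) and challenged with HIV-1ADA at MOI 0.1 for 4 h. After a PBS wash they were re-fed drug-containing medium at the same concentrations. Supernatant RT activity was read 10 days post-challenge.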

HIV-1NL4–3-eGFP = experiment: EC50 assay in CEM-CD4+ T-cells, HIV-1 RT activity; type: cell-based; conditions: Human immunodeficiency virus 1, T-cell, 240 h
HIV-1 = conditions: no reference given; cited from earlier work

For `Cc1cc(/C=C/C#N)cc(C)c1Nc1ccnc(Nc2ccc(C#N)cc2)n1` [RPV, rilpivirine], the EC50 (HIV-1ADA) is given as 1.9 nM, the EC50 (HIV-1NL4–3-eGFP) is given as 0.8 nM and the “protein-adjusted 90% inhibitory concentration (PA-IC90)” value (HIV-1) is given as 0.012 µg/mL.
